Assay results as given in ChEMBL document CHEMBL1124929, “Indolo[2,1-a]isoquinolines. Syntheses, steroid hormone receptor binding affinities, and cytostatic activity” (1990).

Columns and labels:
[1] = target: Estrogen receptor (Bos taurus) (UniProt Q9XSB5+P49884); test: Relative binding affinity(RBA) for 50% displacement of [3H]-estradiol from Estrogen receptor compared to 17-beta-estradiol; assay type: protein assay
Method in brief: (§1)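 Receptor source was calf uterine cytosol (105000g supernatant, 3 mg/mL protein in assay). Buffers were Tris/EDTA pH 7.4, with NaN₃ for ER, molybdate/glycerol for AR, and sucrose for PR. Tracers were 1 nM [³H]estradiol, [³H]mibolerone or [³H]Org 2058. Incubation was at 0–4 °C for 16 h (ER) or 2 h (AR, PR), with 4–6 competitor concentrations. Nonspecific binding used 2 µM of the unlabeled hormone. Separation was by dextran-coated charcoal. RBA is the ratio of IC50 values for hormone and compound ×100, mean of two triplicate experiments.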

[2] = target: T1, Androgen Receptor (Bos taurus) (UniProt Q5EM59); test: Relative binding affinity(RBA) for 50% displacement of [3H]mibolerone from Androgen receptor compared to testorone; method in brief: as §1
T1 sequence (whole entry): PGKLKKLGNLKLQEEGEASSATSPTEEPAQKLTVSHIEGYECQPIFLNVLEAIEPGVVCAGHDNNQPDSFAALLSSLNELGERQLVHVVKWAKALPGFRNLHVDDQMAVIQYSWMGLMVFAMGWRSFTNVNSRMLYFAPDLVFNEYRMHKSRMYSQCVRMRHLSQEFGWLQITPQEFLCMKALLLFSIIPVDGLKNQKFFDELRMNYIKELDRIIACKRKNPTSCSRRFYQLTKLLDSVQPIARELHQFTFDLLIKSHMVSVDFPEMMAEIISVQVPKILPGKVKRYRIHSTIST

Bos taurus = species: Bos taurus; test: Relative binding affinity(RBA) as ratio of progesterone and compound required to displace [3H]-org 2058 binding to Progesterone receptor by 50%; method in brief: as §1
[3] = target: T1, Androgen Receptor (Bos taurus); test: Relative binding affinities (RBA) for Androgen receptor (AR); method in brief: as §1
[4] = target: T2, Estrogen receptor (Mus musculus) (UniProt O08537+P19785); test: Estrogenic activity in uterotrophic assay in immature mice at 2 ug subcutaneous dose; assay type: functional
Method in brief: (§2)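 Immature female NMRI mice, 20 days old, in groups of 6-10, were dosed sc once daily for three consecutive days. Compounds were given in PEG/0.9% saline 1:1; vehicle controls were included. Animals were killed 24 h after the last dose. Uteri were fixed in Bouin solution and the effect was taken as uterine dry weight (mg)/body weight (g) ×100, given as mean ± SD.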

[5] = target: T2, Estrogen receptor (Mus musculus); test: Estrogenic activity in uterotrophic assay in immature mice at 125 ug subcutaneous dose; assay type: functional; method in brief: as §2
MCF7 [6] = test: Effect on hormone-dependent MCF-7 human breast cancer cell proliferation at 1x10E-5 M; assay type: functional
Method in brief: (§3)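 Cells were plated at about 2 × 10⁴ per well in six-well dishes. MCF-7 cells were grown in modified improved MEM with 5% NCS, switched to charcoal-treated NCS two weeks before the test, and exposed for 5 days with a re-dose on day 4. MDA-MB 231 cells were grown in McCoy 5a with 10% NCS and exposed for 2 days. Compounds were given 1 day after plating in 0.1% DMSO, with DMSO-matched controls. Read-out was cell number as % T/C, mean of three experiments with six dishes.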

MDA-MB-231 [7] = test: Cytostatic effect on hormone-independent MDA-MB 231 human breast cancer cell proliferation at5x10E-6M; assay type: functional; method in brief: as §3
MCF7 [8] = test: Effect on hormone-dependent MCF-7 human breast cancer cell proliferation at 5x10E-6M; assay type: functional; method in brief: as §3
MDA-MB-231 [9] = test: Effect on [3H]thymidine incorporation into MDA-MB 231 human breast cancer cells at 5x10E-6M; assay type: functional
Method in brief: (§4)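 Cells were seeded at ~2 × 10⁴ per well, treated from the next day in 0.1% DMSO, with DMSO controls. MCF-7 cells were held in charcoal-stripped NCS for 2 weeks, treated for 5 days and re-dosed on day 4. MDA-MB 231 cells were grown in McCoy 5a/10% NCS and treated for 2 days. At the end, 1 µCi [³H]thymidine per well was added for 2 h. Result is % T/C, mean of three experiments × six dishes.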

MDA-MB-231 [10] = test: Cytostatic effect on hormone-independent MDA-MB 231 human breast cancer cell proliferation at 1x10E-5 M; assay type: functional; method in brief: as §3
[11] = target: T2, Estrogen receptor (Mus musculus); test: (§5) Estrogenic activity in uterotrophic assay in immature mice at 40.0 ug subcutaneous dose; assay type: functional; method in brief: as §2
MDA-MB-231 [12] = test: Effect on [3H]thymidine incorporation into MDA-MB 231 human breast cancer cells at 1x10E-5 M; assay type: functional; method in brief: as §4
MDA-MB-231 [13] = test: Cytostatic effect on hormone-independent MDA-MB 231 human breast cancer cell proliferation at 1x10E-6M; assay type: functional; method in brief: as §3
[14] = target: T2, Estrogen receptor (Mus musculus); test: Inhibition of 0.4 ug estrone-stimulated uterine growth in mice at 2 ug subcutaneous dose; assay type: functional
Method in brief: (§6)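 Immature 20-day-old female NMRI mice received sc injections on three consecutive days. Each injection held 0.4 µg estrone plus the compound in PEG/saline 1:1. […] Significance was tested by Mann-Whitney U test.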

MCF7 [15] = test: Effect on [3H]thymidine incorporation into MCF-7 human breast cancer cells at 5x10E-6M; assay type: functional; method in brief: as §4
MCF7 [16] = test: Effect on [3H]thymidine incorporation into MCF-7 human breast cancer cells at 1x10E-5 M; assay type: functional; method in brief: as §4
MCF7 [17] = test: Effect on [3H]thymidine incorporation into MCF-7 human breast cancer cells at 1x10E-6M; assay type: functional; method in brief: as §4
MDA-MB-231 [18] = test: Effect on [3H]-thymidine incorporation into MDA-MB 231 human breast cancer cells at 1x10E-6M; assay type: functional; method in brief: as §4
MCF7 [19] = test: Effect on hormone-dependent MCF-7 human breast cancer cell proliferation at 1x10E-6M; assay type: functional; method in brief: as §3
[20] = target: T2, Estrogen receptor (Mus musculus); test: as §5; assay type: functional; method in brief: as §2; remark: listed apart in the source
[21] = target: T2, Estrogen receptor (Mus musculus); test: Inhibition of 0.4 ug estrone-stimulated uterine growth in mice at 40.0 ug subcutaneous dose; assay type: functional; method in brief: as §6

T2 sequence (O08537 whole entry, looked up): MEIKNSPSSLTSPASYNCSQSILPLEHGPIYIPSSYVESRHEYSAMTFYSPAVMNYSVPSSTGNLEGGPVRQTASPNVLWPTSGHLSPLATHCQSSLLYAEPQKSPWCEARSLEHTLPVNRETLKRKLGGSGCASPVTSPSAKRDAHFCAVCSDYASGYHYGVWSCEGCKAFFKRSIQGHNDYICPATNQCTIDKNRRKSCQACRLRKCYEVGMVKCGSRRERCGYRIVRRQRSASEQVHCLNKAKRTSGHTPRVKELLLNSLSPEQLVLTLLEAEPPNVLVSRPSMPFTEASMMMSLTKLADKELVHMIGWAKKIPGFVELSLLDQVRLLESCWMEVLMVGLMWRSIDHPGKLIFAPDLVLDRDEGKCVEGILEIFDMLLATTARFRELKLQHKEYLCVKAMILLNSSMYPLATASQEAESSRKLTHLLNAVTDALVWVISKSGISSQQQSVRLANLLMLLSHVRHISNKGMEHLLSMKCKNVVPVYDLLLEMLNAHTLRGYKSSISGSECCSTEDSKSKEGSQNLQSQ
T2 sequence (P19785 whole entry, looked up): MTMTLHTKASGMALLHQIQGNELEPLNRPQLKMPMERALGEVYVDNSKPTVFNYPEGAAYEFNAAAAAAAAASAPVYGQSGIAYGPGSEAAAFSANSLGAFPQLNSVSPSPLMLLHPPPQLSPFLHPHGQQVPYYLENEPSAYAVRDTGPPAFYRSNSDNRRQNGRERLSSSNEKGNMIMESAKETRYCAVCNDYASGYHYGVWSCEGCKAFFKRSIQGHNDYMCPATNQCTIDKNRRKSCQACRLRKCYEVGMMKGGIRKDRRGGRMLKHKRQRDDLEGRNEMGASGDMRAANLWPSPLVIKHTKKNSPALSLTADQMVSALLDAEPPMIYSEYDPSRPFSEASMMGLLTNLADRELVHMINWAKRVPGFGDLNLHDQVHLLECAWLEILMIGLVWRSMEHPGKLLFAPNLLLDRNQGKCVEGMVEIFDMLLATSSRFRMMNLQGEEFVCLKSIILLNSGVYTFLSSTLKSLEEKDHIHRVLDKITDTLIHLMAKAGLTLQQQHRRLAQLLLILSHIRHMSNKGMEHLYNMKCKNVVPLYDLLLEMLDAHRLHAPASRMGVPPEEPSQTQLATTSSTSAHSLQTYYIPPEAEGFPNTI

**Q.** How did the RBA [1] turn out when CC(=O)Oc1ccc2c(c1)CCn1c-2cc2cc(OC(C)=O)c(OC(C)=O)cc21 was run?
**A.** 0.01

**Q.** What about the RBA [2] of the same molecule?
**A.** < 0.01

**Q.** What does the source list for CC(=O)Oc1ccc2c(c1)CCn1c-2cc2cc(OC(C)=O)ccc21?
**A.** RBA [1]: 2; RBA (Bos taurus): < 0.01; relative binding affinity (RBA) [3]: < 0.01

**Q.** What does the source list for CC(=O)Oc1ccc2c(c1)cc1n2CCc2cc(OC(C)=O)c(OC(C)=O)cc2-1?
**A.** RBA [1]: 0.15; RBA [2]: < 0.01; RBA (Bos taurus): < 0.01

**Q.** For CC(=O)Oc1ccc2cc3n(c2c1)CCc1cc(OC(C)=O)c(OC(C)=O)cc1-3, which RBA [1] is on record?
**A.** 0.05

**Q.** And the RBA [2]?
**A.** < 0.01

**Q.** How did the Effect [4] turn out when CCC1Cc2cc(OC(C)=O)c(OC(C)=O)cc2-c2cc3cc(OC(C)=O)ccc3n21 (stereo unspecified) was run?
**A.** 21.2

**Q.** And the RBA [1]?
**A.** 2.9

**Q.** And the Effect [5]?
**A.** 55.8

**Q.** What about the T/C (MCF7 [6]) of the same molecule?
**A.** 22%

**Q.** What about the T/C (MDA-MB-231 [7]) of the same molecule?
**A.** 62%

**Q.** What about the RBA [2] of the same molecule?
**A.** < 0.01

**Q.** What about the RBA (Bos taurus) of the same molecule?
**A.** 0.04

**Q.** What about the T/C (MCF7 [8]) of the same molecule?
**A.** 39%

**Q.** And the T/C (MDA-MB-231 [9])?
**A.** 35%

**Q.** What about the T/C (MDA-MB-231 [10]) of the same molecule?
**A.** 51%

**Q.** What about the Effect [11] of the same molecule?
**A.** 42.8

**Q.** And the T/C (MDA-MB-231 [12])?
**A.** 38%

**Q.** What about the T/C (MDA-MB-231 [13]) of the same molecule?
**A.** 100%

**Q.** And the inhibition [14]?
**A.** 11.7%

**Q.** And the T/C (MCF7 [15])?
**A.** 11%

**Q.** And the T/C (MCF7 [16])?
**A.** 3%

**Q.** And the T/C (MCF7 [17])?
**A.** 95%

**Q.** What about the T/C (MDA-MB-231 [18]) of the same molecule?
**A.** 77%

**Q.** And the T/C (MCF7 [19])?
**A.** 89%

**Q.** And the Effect [20]?
**A.** 49.7

**Q.** What about the inhibition [21] of the same molecule?
**A.** 15.7%
